Laboratory results as given in paper PMC7433031 (European journal of medicinal chemistry, 2020).
Read-outs that look alike come from different tables or passages of the source. Values belong to the molecule of their own block, whether it stands above or below them.

Tests used:
MOLT-4 T-ALL cells = test: MOLT-4 cell viability assay; format: cell-based, human
BCL-XL = BCL-XL (Homo sapiens, UniProt Q07817); test: Western blot of BCL-XL protein levels in MOLT-4 cells; format: cell-based; conditions: 16 h; for BCL-XL degradation in MOLT-4 cells at 100 nM: Western blot (Figure 3)
BCL-XL, sequence (Q07817 whole entry): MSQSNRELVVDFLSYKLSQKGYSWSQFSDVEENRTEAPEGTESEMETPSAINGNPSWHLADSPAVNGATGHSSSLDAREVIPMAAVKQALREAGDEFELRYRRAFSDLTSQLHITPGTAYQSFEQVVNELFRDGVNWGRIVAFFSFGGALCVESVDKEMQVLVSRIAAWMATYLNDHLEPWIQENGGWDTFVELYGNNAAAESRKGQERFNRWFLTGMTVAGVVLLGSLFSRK
Method in brief: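 MOLT-4 cells were treated for 16 h with test compound (100 nM for VHL-based, 50 nM for CRBN-based, or a concentration series for DC50). Other runs used 100 nM over a time course, or 16 h exposure followed by washout into drug-free medium. Some cells were pretreated 2 h with 10 μM pomalidomide or 1 μM MG-132. Immunoblot bands were normalized to β-actin and expressed as % remaining versus vehicle.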

[1] = test system: H146 small cell lung cancer cell line; test: H146 cell viability assay; format: cell-based; conditions: Homo sapiens, NCI-H146, 48 h, read-out: IC50 48 h treatment H146
Method in brief: (§1)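 NCI-H146 small-cell lung cancer and RS4;11 B-ALL cells maintained in RPMI 1640 plus 10% FBS and 1% penicillin-streptomycin. Cells seeded at 5×10⁴ to 1×10⁵ per well and treated with test compound for 48 h. Viability measured by tetrazolium-based MTS assay, with IC50 calculated from the viability data.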

[2] = test system: RS4;11 B-cell ALL cell line; test: RS4; format: cell-based; conditions: Homo sapiens, RS4-11, 48 h, read-out: IC50 48 h treatment RS4;11
Method in brief: as §1

human platelets = test: Human platelet viability assay; format: cell-based; conditions: for IC50: Homo sapiens, Platelet, 48 h, read-out: IC50 48 h treatment Platelets
Method in brief: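 Platelets were separated from purchased platelet-rich plasma in acid citrate buffer with 1 μM PGE1 and 0.2 units/mL apyrase (final). Cells were centrifuged and adjusted to 2 × 10⁸/mL in HEPES Tyrode's buffer with 10% FBS, 1 μM PGE1 and 0.2 units/mL apyrase. They were treated for 48 h, with or without a 10 μM pomalidomide block, and read by MTS. IC50 values were curve-fitted. The ratio divides platelet IC50 by 48 h MOLT-4 MTS IC50.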

CLL patients = conditions: cited from earlier work
[3] = Homo sapiens, MOLT-4, 48 h, read-out: IC50 48 h treatment MOLT-4
[4] = Homo sapiens, MOLT-4, 48 h, read-out: IC50, reduction of MOLT-4 cell viability
[5] = read-out: IC50, reduction of MOLT-4 cell viability, MOLT-4 cells, 48 h treatment, means of at least three independent experiments (Tables 1-4)

Molecule: CC1(C)CCC(c2ccc(Cl)cc2)=C(CN2CCN(c3ccc(C(=O)NS(=O)(=O)c4ccc(N[C@H](CCN5CCN(C(=S)NCCOCCOCCNc6cccc7c6C(=O)N([C@@H]6CCC(=O)NC6=O)C7=O)CC5)CSc5ccccc5)c(S(=O)(=O)C(F)(F)F)c4)cc3)CC2)C1 (racemic) [Compound 11b, 4-(4-((2-(4-Chlorophenyl)-5,5-dimethylcyclohex-1-enyl)methyl)piperazin-1-yl)-N-(4-((2R)-4-(4-(2-(2-(2-(2-(2,6-dioxopiperidin-3-yl)-1,3-dioxoisoindolin-4-ylamino)ethoxy)ethoxy)ethylcarbamothioyl)piperazin-1-yl)-1-(phenylthio)butan-2-ylamino)-3-(trifluoromethylsulfonyl)phenylsulfonyl)benzamide]
fold decrease in potency compared to 11a (MOLT-4 T-ALL cells; MOLT-4, versus 11a): ~ 6 fold

Molecule: Cc1ncsc1-c1ccc([C@H](C)NC(=O)[C@@H]2C[C@@H](O)CN2C(=O)[C@@H](NC(=O)CCOCCC(=O)N2CCN(CC[C@H](CSc3ccccc3)Nc3ccc(S(=O)(=O)NC(=O)c4ccc(N5CCN(CC6=C(c7ccc(Cl)cc7)CCC(C)(C)C6)CC5)cc4)cc3S(=O)(=O)C(F)(F)F)CC2)C(C)(C)C)cc1 [Compound 3a, (2S,4R)-1-((S)-2-(3-(3-(4-((R)-3-((4-(N-(4-(4-((4’-Chloro-4,4-dimethyl-3,4,5,6-tetrahydro-[1,1’-biphenyl]-2-yl)methyl)piperazin-1-yl)benzoyl)sulfamoyl)-2-((trifluoromethyl)sulfonyl)phenyl)amino)-4-(phenylthio)butyl)piperazin-1-yl)-3-oxopropoxy)propanamido)-3,3-dimethylbutanoyl)-4-hydroxy-N-((S)-1-(4-(4-methylthiazol-5-yl)phenyl)ethyl)pyrrolidine-2-carboxamide]
times less potent than 1e in MOLT-4 cell viability (MOLT-4 T-ALL cells; MOLT-4, versus 1e): ~ 4 times

BCL-XL degradation in MOLT-4 cells at 100 nM (BCL-XL): weak BCL-XL degradation
Molecule: Cc1ncsc1-c1ccc([C@H](C)NC(=O)[C@@H]2C[C@@H](O)CN2C(=O)[C@@H](NC(=O)CCCCCC(=O)N(C)CC[C@H](CSc2ccccc2)Nc2ccc(S(=O)(=O)NC(=O)c3ccc(N4CCN(CC5=C(c6ccc(Cl)cc6)CCC(C)(C)C5)CC4)cc3)cc2S(=O)(=O)C(F)(F)F)C(C)(C)C)cc1 [Compound 5, N^1-((R)-3-((4-(N-(4-(4-((4’-Chloro-4,4-dimethyl-3,4,5,6-tetrahydro-[1,1’-biphenyl]-2-yl)methyl)piperazin-1-yl)benzoyl)sulfamoyl)-2-((trifluoromethyl)sulfonyl)phenyl)amino)-4-(phenylthio)butyl)-N^7-((S)-1-((2S,4R)-4-hydroxy-2-(((S)-1-(4-(4-methylthiazol-5-yl)phenyl)ethyl)carbamoyl)pyrrolidin-1-yl)-3,3-dimethyl-1-oxobutan-2-yl)-N^1-methylheptanediamide]

Molecule: Cc1ncsc1-c1ccc([C@H](C)NC(=O)[C@@H]2C[C@@H](O)CN2C(=O)[C@@H](NC(=O)CCCCCCN(C)CC[C@H](CSc2ccccc2)Nc2ccc(S(=O)(=O)NC(=O)c3ccc(N4CCN(CC5=C(c6ccc(Cl)cc6)CCC(C)(C)C5)CC4)cc3)cc2S(=O)(=O)C(F)(F)F)C(C)(C)C)cc1 [Compound 6c, (2S,4R)-1-((S)-2-(7-(((R)-3-((4-(N-(4-(4-((4’-Chloro-4,4-dimethyl-3,4,5,6-tetrahydro-[1,1’-biphenyl]-2-yl)methyl)piperazin-1-yl)benzoyl)sulfamoyl)-2-((trifluoromethyl)sulfonyl)phenyl)amino)-4-(phenylthio)butyl)(methyl)amino)heptanamido)-3,3-dimethylbutanoyl)-4-hydroxy-N-((S)-1-(4-(4-methylthiazol-5-yl)phenyl)ethyl)pyrrolidine-2-carboxamide]
BCL-XL degradation in MOLT-4 cells at 100 nM (BCL-XL): the most potent degrader among its analogs

IC50 (MOLT-4 T-ALL cells; [3]): 17.3 nM
IC50 (MOLT-4 T-ALL cells; [4]): 17.3 nM
IC50 [1]: 24.6 nM
IC50 [2]: 38.5 nM
Molecule: CC1(C)CCC(c2ccc(Cl)cc2)=C(CN2CCN(c3ccc(C(=O)NS(=O)(=O)c4ccc(N[C@H](CCN5CCN(CCOCCOCCOCCNc6cccc7c6C(=O)N(C6CCC(=O)NC6=O)C7=O)CC5)CSc5ccccc5)c(S(=O)(=O)C(F)(F)F)c4)cc3)CC2)C1 (stereo partly drawn) [Compound 12c, 4-(4-((4’-Chloro-4,4-dimethyl-3,4,5,6-tetrahydro-[1,1’-biphenyl]-2-yl)methyl)piperazin-1-yl)-N-((4-(((2R)-4-(4-(2-(2-(2-(2-((2-(2,6-dioxopiperidin-3-yl)-1,3-dioxoisoindolin-4-yl)amino)ethoxy)ethoxy)ethoxy)ethyl)piperazin-1-yl)-1-(phenylthio)butan-2-yl)amino)-3-((trifluoromethyl)sulfonyl)phenyl)sulfonyl)benzamide]
IC50 (human platelets): 1560 nM

IC50 (MOLT-4 T-ALL cells; [3]): 29.2 nM
IC50 (MOLT-4 T-ALL cells; [4]): 29.2 nM
IC50 [1]: 61.7 nM
IC50 [2]: 62.2 nM
Molecule: CN(CCCCCCCn1cc(COCCOCCNc2cccc3c2C(=O)N(C2CCC(=O)NC2=O)C3=O)nn1)CC[C@H](CSc1ccccc1)Nc1ccc(S(=O)(=O)NC(=O)c2ccc(N3CCN(CC4=C(c5ccc(Cl)cc5)CCC(C)(C)C4)CC3)cc2)cc1S(=O)(=O)C(F)(F)F (stereo partly drawn) [Compound 15a, 4-(4-((4’-Chloro-4,4-dimethyl-3,4,5,6-tetrahydro-[1,1’-biphenyl]-2-yl)methyl)piperazin-1-yl)-N-((4-(((2R)-4-((7-(4-((2-(2-((2-(2,6-dioxopiperidin-3-yl)-1,3-dioxoisoindolin-4-yl)amino)ethoxy)ethoxy)methyl)-1H-1,2,3-triazol-1-yl)heptyl)(methyl)amino)-1-(phenylthio)butan-2-yl)amino)-3-((trifluoromethyl)sulfonyl)phenyl)sulfonyl)benzamide]
BCL-XL degradation in MOLT-4 cells at 50 nM (BCL-XL; 50 nM, Western blot (Figure 4)): better BCL-XL degraders than their amide analogs
IC50 (human platelets): 6250 nM

IC50 (MOLT-4 T-ALL cells; [3]): 32.5 nM
IC50 (MOLT-4 T-ALL cells; [4]): 32.5 nM
IC50 [1]: 70.2 nM
IC50 [2]: 129 nM
Molecule: CN(CCCNc1cccc2c1C(=O)N(C1CCC(=O)NC1=O)C2=O)CC[C@H](CSc1ccccc1)Nc1ccc(S(=O)(=O)NC(=O)c2ccc(N3CCN(CC4=C(c5ccc(Cl)cc5)CCC(C)(C)C4)CC3)cc2)cc1S(=O)(=O)C(F)(F)F (stereo partly drawn) [Compound 16a, 4-(4-((4’-Chloro-4,4-dimethyl-3,4,5,6-tetrahydro-[1,1’-biphenyl]-2-yl)methyl)piperazin-1-yl)-N-((4-(((2R)-4-((3-((2-(2,6-dioxopiperidin-3-yl)-1,3-dioxoisoindolin-4-yl)amino)propyl)(methyl)amino)-1-(phenylthio)butan-2-yl)amino)-3-((trifluoromethyl)sulfonyl)phenyl)sulfonyl)benzamide]
IC50 (human platelets): 3300 nM

Molecule: CC1(C)CCC(CN2CCN(c3ccc(C(=O)NS(=O)(=O)c4ccc(NCC5CCOCC5)c([N+](=O)[O-])c4)c(Oc4cnc5[nH]ccc5c4)c3)CC2)=C(c2ccc(Cl)cc2)C1 [venetoclax]
complete remission rate (CLL patients): 20%
overall response rate (CLL patients): 71–79%

Molecule: (2S,4R)-1-((S)-2-(2-(2-(2-(4-((R)-3-((4-(N-(4-(4-((4’-Chloro-4,4-dimethyl-3,4,5,6-tetrahydro-[1,1’-biphenyl]-2-yl)methyl)piperazin-1-yl)benzoyl)sulfamoyl)-2-((trifluoromethyl)sulfonyl)phenyl)amino)-4-(phenylthio)butyl)piperazin-1-yl)ethoxy)ethoxy)acetamido)-3,3-dimethylbutanoyl)-4-hydroxy-N-((S)-1-(4-(4-methylthiazol-5-yl)phenyl)ethyl)pyrrolidine-2-carboxamide [Compound 4b]
times less potent than 4a in reducing MOLT-4 cell viability (MOLT-4 T-ALL cells; MOLT-4, versus 4a): ~ 6 times
IC50 (MOLT-4 T-ALL cells; [5]): 914 nM
BCL-XL degradation in MOLT-4 cells at 100 nM (BCL-XL): slightly more potent in inducing BCL-XL degradation than 4a

Molecule: (2S,4R)-1-((S)-2-(2-(2-(4-((R)-3-((4-(N-(4-(4-((4’-Chloro-4,4-dimethyl-3,4,5,6-tetrahydro-[1,1’-biphenyl]-2-yl)methyl)piperazin-1-yl)benzoyl)sulfamoyl)-2-((trifluoromethyl)sulfonyl)phenyl)amino)-4-(phenylthio)butyl)piperazin-1-yl)ethoxy)acetamido)-3,3-dimethylbutanoyl)-4-hydroxy-N-((S)-1-(4-(4-methylthiazol-5-yl)phenyl)ethyl)pyrrolidine-2-carboxamide [Compound 4a]
IC50 (MOLT-4 T-ALL cells; [5]): 151 nM

IC50 ratio between human platelets and MOLT-4 cells (human platelets; platelets IC50 / MOLT-4 IC50, 48 h): 1.1
Molecule: navitoclax [ABT-263, reference compound]
selectivity for MOLT-4 cells over human platelets (human platelets; MOLT-4 versus human platelets): no selectivity
